Source: ChEMBL document CHEMBL4196009, “Novel vitexin-inspired scaffold against leukemia” (Eur J Med Chem, 2018)

Legend:
KOPN-8 [1] = experiment: Induction of apoptosis in human KOPN8 cells assessed as effect on Mcl-1 level at 30 uM after 24 hrs by Western blot analysis relative to control; type: functional
In short: (§1)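 KOPN-8 cells were exposed to compound for 3 h and 24 h, with or without N-acetylcysteine added to a parallel set as antioxidant. Lysates were analysed by Western blot for cleaved PARP, Mcl-1, Ser-2-phosphorylated RNAPII CTD, cMyc, total Rb and pRb. Signals were compared against controls for dose-dependent change.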

UoC-B1 = experiment: Antiproliferative activity against human UOCB1 cells after 72 hrs by CelTiter-Glo assay; type: functional, cell-based; conditions: UoC-B1, 72 h
HepG2 = experiment: Antiproliferative activity against human HepG2 cells after 72 hrs by CelTiter-Glo assay; type: functional, cell-based; conditions: HepG2, 72 h
[2] = biological target: T1, Retinoblastoma-associated protein (Homo sapiens) (UniProt P06400); experiment: Inhibition of Rb phosphorylation in human KOPN8 cells assessed as ratio of phosphorylated Rb to total Rb levels at 30 uM pre-treated with NAC for 1 hr and measured after 24 hrs by Western blot analysis relative to control; type: cell-based
T1 sequence (whole entry): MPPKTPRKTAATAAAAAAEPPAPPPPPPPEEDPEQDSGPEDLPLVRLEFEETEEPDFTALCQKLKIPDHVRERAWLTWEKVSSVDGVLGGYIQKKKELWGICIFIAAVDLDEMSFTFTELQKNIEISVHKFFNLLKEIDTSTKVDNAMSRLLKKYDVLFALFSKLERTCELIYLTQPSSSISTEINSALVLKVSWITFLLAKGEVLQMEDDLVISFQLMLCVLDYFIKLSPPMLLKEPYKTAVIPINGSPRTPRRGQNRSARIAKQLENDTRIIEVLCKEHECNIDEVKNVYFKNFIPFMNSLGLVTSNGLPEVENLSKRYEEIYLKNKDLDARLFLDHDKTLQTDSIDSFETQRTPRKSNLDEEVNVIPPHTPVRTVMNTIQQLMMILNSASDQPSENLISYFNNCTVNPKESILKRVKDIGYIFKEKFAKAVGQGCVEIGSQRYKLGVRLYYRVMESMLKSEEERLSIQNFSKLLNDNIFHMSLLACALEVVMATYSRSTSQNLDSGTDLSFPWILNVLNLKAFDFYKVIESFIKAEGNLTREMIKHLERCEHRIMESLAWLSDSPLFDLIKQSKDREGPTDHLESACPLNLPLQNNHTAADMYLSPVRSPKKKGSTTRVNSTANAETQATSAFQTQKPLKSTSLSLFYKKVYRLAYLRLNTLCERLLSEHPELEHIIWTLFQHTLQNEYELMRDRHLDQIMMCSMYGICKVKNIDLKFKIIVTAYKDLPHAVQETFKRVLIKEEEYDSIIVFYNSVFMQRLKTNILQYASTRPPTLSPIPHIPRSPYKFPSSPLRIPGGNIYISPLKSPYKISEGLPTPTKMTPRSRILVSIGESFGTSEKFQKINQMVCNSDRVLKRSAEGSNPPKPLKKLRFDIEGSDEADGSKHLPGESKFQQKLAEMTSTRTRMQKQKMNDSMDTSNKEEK
In short: (§2)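 KOPN-8 pre-B ALL cells were treated for 3 h and 24 h, with or without N-acetyl cysteine added to a parallel set of cells as an antioxidant/ROS quencher. Lysates were analysed by Western blot for phosphorylated Rb and total Rb. The same blots also probed PARP cleavage, Mcl-1, Ser-2-phosphorylated RNAPII CTD and cMyc.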

KOPN-8 [3] = experiment: Effect on c-Myc expression in human KOPN8 cells at 10 uM pre-treated with NAC for 1 hr and measured after 24 hrs by Western blot analysis relative to control; type: functional
KOPN-8 [4] = experiment: Induction of apoptosis in human KOPN8 cells assessed as effect on Mcl-1 level at 30 uM after 3 hrs by Western blot analysis relative to control; type: functional; in short: as §1
BJ = experiment: Antiproliferative activity against human BJ cells after 72 hrs by CelTiter-Glo assay; type: cell-based
SEM cells = experiment: Antiproliferative activity against human SEM cells after 72 hrs by CelTiter-Glo assay; type: functional, cell-based
SUP-B15 [5] = experiment: Induction of apoptosis in human SUP-B15 cells assessed as viable cells at 10 uM after 24 hrs by Annexin V-FITC/propidium iodide staining-based flow cytometry (reference value: 82.8%); type: functional; conditions: SUP-B15, 24 h, read-out: Activity
Homo sapiens [6] = organism: Homo sapiens; experiment: Inhibition of RNA polymerase 2 C-terminal domain phosphorylation at Ser2 residue in human KOPN8 cells at 30 uM pre-treated with NAC for 1 hr and measured after 3 hrs by Western blot analysis relative to control; type: cell-based; in short: as §1
[7] = biological target: T1, Retinoblastoma-associated protein (Homo sapiens); experiment: Inhibition of Rb phosphorylation in human KOPN8 cells assessed as ratio of phosphorylated Rb to total Rb levels at 100 uM after 24 hrs by Western blot analysis relative to control; type: cell-based; in short: as §2
SUP-B15 [8] = experiment: Antiproliferative activity against human SUP-B15 cells after 72 hrs by CelTiter-Glo assay; type: functional, cell-based; conditions: SUP-B15, 72 h
KOPN-8 [9] = experiment: Antiproliferative activity against human KOPN8 cells after 72 hrs by CelTiter-Glo assay; type: functional, cell-based; conditions: KOPN-8, 72 h
KOPN-8 [10] = experiment: Induction of apoptosis in human KOPN8 cells assessed as late apoptotic cells at 10 uM after 24 hrs by Annexin V-FITC/propidium iodide staining-based flow cytometry (reference value: 9.5%); type: functional
In short: (§3)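 KOPN-8 cells were treated for 24 h, with a DMSO vehicle control and a staurosporine positive control. Cells were stained with FITC-Annexin V and propidium iodide and analysed by flow cytometry. Quadrant gating separated viable, early apoptotic, late apoptotic (Q2) and necrotic populations.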

Homo sapiens [11] = organism: Homo sapiens; experiment: Inhibition of RNA polymerase 2 C-terminal domain phosphorylation at Ser2 residue in human KOPN8 cells at 30 uM pre-treated with NAC for 1 hr and measured after 24 hrs by Western blot analysis relative to control; type: cell-based; in short: as §1
[12] = biological target: T1, Retinoblastoma-associated protein (Homo sapiens); experiment: Inhibition of Rb phosphorylation in human KOPN8 cells assessed as ratio of phosphorylated Rb to total Rb levels at 10 uM after 24 hrs by Western blot analysis relative to control; type: cell-based; in short: as §2
SUP-B15 [13] = experiment: Induction of apoptosis in human SUP-B15 cells assessed as late apoptotic cells at 5 uM after 24 hrs by Annexin V-FITC/propidium iodide staining-based flow cytometry (reference value: 2.2%); type: functional
KOPN-8 [14] = experiment: Effect on c-Myc expression in human KOPN8 cells at 0.5 uM after 24 hrs by Western blot analysis relative to control; type: functional
KOPN-8 [15] = experiment: Induction of apoptosis in human KOPN8 cells assessed as necrotic cells at 5 uM after 24 hrs by Annexin V-FITC/propidium iodide staining-based flow cytometry (reference value: 0.2%); type: functional; in short: as §3
KOPN-8 [16] = experiment: Induction of apoptosis in human KOPN8 cells assessed as early apoptotic cells at 5 uM after 24 hrs by Annexin V-FITC/propidium iodide staining-based flow cytometry (reference value: 0.1%); type: functional
In short: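 KOPN-8 cells treated 24 h alongside a DMSO vehicle and a staurosporine (2.0 µM) positive control. Apoptosis was scored by FITC Annexin V / propidium iodide flow cytometry with quadrant gating (early, late apoptotic). DNA content was measured by PI staining to give the percentage of cells in G0/G1, S and G2/M. Groups were compared by t-test; error bars are SD.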

## COc1ccc(-c2c(I)c(=O)c3c(OC)cc(OC)cc3n2S(=O)(=O)c2ccc(OC)cc2)cc1
KOPN-8 [1]
  fold change (FC): 0.7
UoC-B1
  EC50: 2.55 µM
HepG2
  EC50: > 17.3 µM
[2]
  fold change (FC): 1
KOPN-8 [3]
  fold change (FC): 1.3
KOPN-8 [4]
  fold change (FC): 0.6
BJ
  EC50: > 34.5 µM
SEM cells
  EC50: 5.52 µM
SUP-B15 [5]
  viability at 10 µM: 70.5%
Homo sapiens [6]
  fold change (FC): 0.9
[7]
  fold change (FC): 1
SUP-B15 [8]
  EC50: 12.3 µM
KOPN-8 [9]
  EC50: 8.58 µM
KOPN-8 [10]
  Activity: 69.2%
Homo sapiens [11]
  fold change (FC): 0.7
[12]
  fold change (FC): 1

## CN(C)C(=O)c1cc2cnc(Nc3ccc(N4CCNCC4)cn3)nc2n1C1CCCC1 [RIBOCICLIB]
UoC-B1
  EC50: > 65.5 µM
HepG2
  EC50: 0.286 µM
SUP-B15 [13]
  Activity: 22.5%
BJ
  EC50: > 65.5 µM
SEM cells
  EC50: 0.461 µM
KOPN-8 [14]
  fold change (FC): 1.2
KOPN-8 [15]
  Activity: 0.3%
SUP-B15 [8]
  EC50: > 65.5 µM
KOPN-8 [9]
  EC50: 0.501 µM
KOPN-8 [16]
  Activity: 0.5%
